Measurements from ChEMBL document CHEMBL5058577, “EUbOPEN Chemogenomics Library 2 (Multiplex)” (2022).

System: Fibroblast
Test: Multiplex assay against human fibroblast
Assay type: toxicity, cell-based
Procedure, shortened: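 Live cells were stained at seeding with Hoechst33342, BioTracker Green Microtubule Cytoskeleton Dye, MitoTracker Red and Annexin V Alexa Fluor 680. Following compound addition, they were imaged on a CQ1 microscope at 37°C and 5% CO2 and gated by CellPathfinder machine learning into Hoechst high-intensity objects or normal cells, with normal cells split into healthy, pyknosed or fragmented nuclei and pyknosed cells into mitotic or apoptotic. Tubulin, mitochondrial-mass and membrane-permeability phenotypes are per cents of healthy-nucleus cells.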

[1] = 12 h, 1 µM, compound concentration 1 uM, replicate 1
[2] = 12 h, 1 µM, compound concentration 1 uM, replicate 2
[3] = 12 h, 10 µM, compound concentration 10 uM, replicate 1
[4] = 12 h, 10 µM, compound concentration 10 uM, replicate 2
[5] = 24 h, 1 µM, compound concentration 1 uM, replicate 1
[6] = 24 h, 1 µM, compound concentration 1 uM, replicate 2
[7] = 24 h, 10 µM, compound concentration 10 uM, replicate 1
[8] = 24 h, 10 µM, compound concentration 10 uM, replicate 2
[9] = 48 h, 1 µM, compound concentration 1 uM, replicate 1
[10] = 48 h, 1 µM, compound concentration 1 uM, replicate 2
[11] = 48 h, 10 µM, compound concentration 10 uM, replicate 1
[12] = 48 h, 10 µM, compound concentration 10 uM, replicate 2

Structure (SMILES): COc1cc2nc(N3CCN(C(=O)COc4c(OC)cccc4C(C)C)CC3)nc(N)c2cc1OC.Cl.Cl
- Population Apoptotic (%) [1]: 50%
- Population Fragmented Nuclei (%) [1]: 17%
- Population Healthy Nuclei (%) [1]: 51%
- Population Hoechst High Intensity Objects (%) [1]: 4%
- Population Membrane Permeable-Phenotype (%) [1]: 3%
- Population Mitochondria Different-Phenotype (%) [1]: 6%
- Population Mitotic Cells (%) [1]: 50%
- Population Normal (%) [1]: 95%
- Population Pyknosed Nuclei (%) [1]: 30%
- Population Tubulin-Different-Phenotype (%) [1]: 40%
- Total Cell Count [1]: 123
- Population Apoptotic (%) [2]: 36%
- Population Fragmented Nuclei (%) [2]: 39%
- Population Healthy Nuclei (%) [2]: 42%
- Population Hoechst High Intensity Objects (%) [2]: 9%
- Population Membrane Permeable-Phenotype (%) [2]: 5%
- Population Mitochondria Different-Phenotype (%) [2]: 7%
- Population Mitotic Cells (%) [2]: 63%
- Population Normal (%) [2]: 90%
- Population Pyknosed Nuclei (%) [2]: 18%
- Population Tubulin-Different-Phenotype (%) [2]: 43%
- Total Cell Count [2]: 182
- Population Apoptotic (%) [3]: 33%
- Population Fragmented Nuclei (%) [3]: 13%
- Population Healthy Nuclei (%) [3]: 47%
- Population Hoechst High Intensity Objects (%) [3]: 20%
- Population Membrane Permeable-Phenotype (%) [3]: 0%
- Population Mitochondria Different-Phenotype (%) [3]: 15%
- Population Mitotic Cells (%) [3]: 66%
- Population Normal (%) [3]: 79%
- Population Pyknosed Nuclei (%) [3]: 38%
- Population Tubulin-Different-Phenotype (%) [3]: 63%
- Total Cell Count [3]: 346
- Population Apoptotic (%) [4]: 29%
- Population Fragmented Nuclei (%) [4]: 22%
- Population Healthy Nuclei (%) [4]: 46%
- Population Hoechst High Intensity Objects (%) [4]: 10%
- Population Membrane Permeable-Phenotype (%) [4]: 4%
- Population Mitochondria Different-Phenotype (%) [4]: 8%
- Population Mitotic Cells (%) [4]: 70%
- Population Normal (%) [4]: 89%
- Population Pyknosed Nuclei (%) [4]: 30%
- Population Tubulin-Different-Phenotype (%) [4]: 56%
- Total Cell Count [4]: 283
- Population Apoptotic (%) [5]: 68%
- Population Fragmented Nuclei (%) [5]: 23%
- Population Healthy Nuclei (%) [5]: 58%
- Population Hoechst High Intensity Objects (%) [5]: 3%
- Population Membrane Permeable-Phenotype (%) [5]: 1%
- Population Mitochondria Different-Phenotype (%) [5]: 9%
- Population Mitotic Cells (%) [5]: 31%
- Population Normal (%) [5]: 96%
- Population Pyknosed Nuclei (%) [5]: 17%
- Population Tubulin-Different-Phenotype (%) [5]: 39%
- Total Cell Count [5]: 128
- Population Apoptotic (%) [6]: 57%
- Population Fragmented Nuclei (%) [6]: 40%
- Population Healthy Nuclei (%) [6]: 42%
- Population Hoechst High Intensity Objects (%) [6]: 11%
- Population Membrane Permeable-Phenotype (%) [6]: 5%
- Population Mitochondria Different-Phenotype (%) [6]: 11%
- Population Mitotic Cells (%) [6]: 42%
- Population Normal (%) [6]: 88%
- Population Tubulin-Different-Phenotype (%) [6]: 50%
- Total Cell Count [6]: 180
- Population Apoptotic (%) [7]: 40%
- Population Fragmented Nuclei (%) [7]: 13%
- Population Healthy Nuclei (%) [7]: 45%
- Population Hoechst High Intensity Objects (%) [7]: 39%
- Population Membrane Permeable-Phenotype (%) [7]: 0%
- Population Mitochondria Different-Phenotype (%) [7]: 17%
- Population Mitotic Cells (%) [7]: 60%
- Population Normal (%) [7]: 60%
- Population Pyknosed Nuclei (%) [7]: 41%
- Population Tubulin-Different-Phenotype (%) [7]: 38%
- Total Cell Count [7]: 344
- Population Apoptotic (%) [8]: 33%
- Population Fragmented Nuclei (%) [8]: 25%
- Population Healthy Nuclei (%) [8]: 40%
- Population Hoechst High Intensity Objects (%) [8]: 23%
- Population Membrane Permeable-Phenotype (%) [8]: 4%
- Population Mitochondria Different-Phenotype (%) [8]: 5%
- Population Mitotic Cells (%) [8]: 66%
- Population Normal (%) [8]: 76%
- Population Pyknosed Nuclei (%) [8]: 34%
- Population Tubulin-Different-Phenotype (%) [8]: 47%
- Total Cell Count [8]: 273
- Population Apoptotic (%) [9]: 65%
- Population Fragmented Nuclei (%) [9]: 31%
- Population Healthy Nuclei (%) [9]: 51%
- Population Hoechst High Intensity Objects (%) [9]: 4%
- Population Membrane Permeable-Phenotype (%) [9]: 0%
- Population Mitochondria Different-Phenotype (%) [9]: 11%
- Population Mitotic Cells (%) [9]: 35%
- Population Normal (%) [9]: 96%
- Population Pyknosed Nuclei (%) [9]: 16%
- Population Tubulin-Different-Phenotype (%) [9]: 30%
- Total Cell Count [9]: 125
- Population Apoptotic (%) [10]: 42%
- Population Fragmented Nuclei (%) [10]: 45%
- Population Healthy Nuclei (%) [10]: 43%
- Population Hoechst High Intensity Objects (%) [10]: 10%
- Population Membrane Permeable-Phenotype (%) [10]: 8%
- Population Mitochondria Different-Phenotype (%) [10]: 10%
- Population Mitotic Cells (%) [10]: 57%
- Population Normal (%) [10]: 89%
- Population Pyknosed Nuclei (%) [10]: 11%
- Population Tubulin-Different-Phenotype (%) [10]: 57%
- Total Cell Count [10]: 193
- Population Apoptotic (%) [11]: 45%
- Population Fragmented Nuclei (%) [11]: 12%
- Population Healthy Nuclei (%) [11]: 45%
- Population Hoechst High Intensity Objects (%) [11]: 52%
- Population Membrane Permeable-Phenotype (%) [11]: 2%
- Population Mitochondria Different-Phenotype (%) [11]: 10%
- Population Mitotic Cells (%) [11]: 54%
- Population Normal (%) [11]: 47%
- Population Pyknosed Nuclei (%) [11]: 42%
- Population Tubulin-Different-Phenotype (%) [11]: 42%
- Total Cell Count [11]: 358
- Population Apoptotic (%) [12]: 30%
- Population Fragmented Nuclei (%) [12]: 33%
- Population Healthy Nuclei (%) [12]: 33%
- Population Hoechst High Intensity Objects (%) [12]: 31%
- Population Membrane Permeable-Phenotype (%) [12]: 9%
- Population Mitochondria Different-Phenotype (%) [12]: 0%
- Population Mitotic Cells (%) [12]: 69%
- Population Normal (%) [12]: 68%
- Population Pyknosed Nuclei (%) [12]: 33%
- Population Tubulin-Different-Phenotype (%) [12]: 43%
- Total Cell Count [12]: 311
